Calls of active or inactive are those of the source. The rule behind the calls is not given here.
What was measured:
K562 [1] = assay: Cytotoxicity against human K562 cells assessed as cell growth inhibition after 48 hrs by MTT assay; type: functional, cell-based; settings: K562, 48 h
How it was run: (§1)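 Suspension cells seeded at 5000/well (HL-60 in IMDM, K562 in RPMI, both with 10% FBS) and treated. MTT then added for 4 h at 37 °C; plates centrifuged at 3000 rpm for 30 min, medium removed, DMSO added, OD570 read. IC50 taken as concentration giving 50% growth inhibition; triplicate.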

HL-60 = assay: Cytotoxicity against human HL60 cells assessed as cell growth inhibition after 48 hrs by MTT assay; type: functional, cell-based; settings: HL-60, 48 h; how it was run: as §1
ECa-109 cell line = assay: Cytotoxicity against human ECA109 cells assessed as cell growth inhibition after 48 hrs by MTT assay; type: functional, cell-based; settings: ECa-109, 48 h
How it was run: (§2)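 Adherent cells seeded at 5000/well, left 16−24 h, then exposed 48 h at 37 °C, 5% CO2 in RPMI with 10% FBS. Medium refreshed, MTT added for 4 h at 37 °C, medium removed, formazan dissolved in DMSO, OD570 read. IC50 taken as concentration inhibiting growth by 50%; triplicate.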

A549 = assay: Cytotoxicity against human A549 cells assessed as cell growth inhibition after 48 hrs by MTT assay; type: functional, cell-based; settings: A549, 48 h; how it was run: as §2
HepG2 = assay: Cytotoxicity against human HepG2 cells assessed as cell growth inhibition after 48 hrs by MTT assay; type: functional, cell-based; settings: HepG2, 48 h; how it was run: as §2
L02 = assay: Cytotoxicity against human HL-7702 cells assessed as cell growth inhibition after 48 hrs by MTT assay; type: cell-based; settings: L02, 48 h; how it was run: as §2
K562 [2] = assay: Induction of apoptosis in human K562 cells assessed as viable cells at 1 uM after 48 hrs by Annexin V-FITC/propidium iodide-staining based flow cytometric analysis (reference value: 95.75 to 96.56%); type: functional; settings: K562, 48 h, read-out: Activity
How it was run: (§3)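 K562 seeded at 4 × 10^5 cells/well, 12 h, then exposed 48 h. Cells washed in ice-cold PBS, suspended in binding buffer, stained with annexin V-FITC and PI for 15 min at room temperature in the dark, and read by flow cytometry within 1 h. Cells counted as early/late apoptotic as % of total; n = 3.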

K562 [3] = assay: Induction of apoptosis in human K562 cells assessed as early apoptotic cells at 1 uM after 48 hrs by Annexin V-FITC/propidium iodide-staining based flow cytometric analysis (reference value: 0.92 to 1.45%); type: functional; how it was run: as §3
K562 [4] = assay: Induction of apoptosis in human K562 cells assessed as late apoptotic cells at 1 uM after 48 hrs by Annexin V-FITC/propidium iodide-staining based flow cytometric analysis (reference value: 2.25 to 2.67%); type: functional; how it was run: as §3
K562 [5] = assay: Induction of apoptosis in human K562 cells assessed as necrotic cells at 1 uM after 48 hrs by Annexin V-FITC/propidium iodide-staining based flow cytometric analysis (reference value: 0.13 to 0.27%); type: functional; how it was run: as §3
K562 [6] = assay: Induction of apoptosis in human K562 cells assessed as viable cells at 2 uM after 48 hrs by Annexin V-FITC/propidium iodide-staining based flow cytometric analysis (reference value: 95.75 to 96.56%); type: functional; settings: K562, 48 h, read-out: Activity; how it was run: as §3
K562 [7] = assay: Induction of apoptosis in human K562 cells assessed as early apoptotic cells at 2 uM after 48 hrs by Annexin V-FITC/propidium iodide-staining based flow cytometric analysis (reference value: 0.92 to 1.45%); type: functional; how it was run: as §3
K562 [8] = assay: Induction of apoptosis in human K562 cells assessed as late apoptotic cells at 2 uM after 48 hrs by Annexin V-FITC/propidium iodide-staining based flow cytometric analysis (reference value: 2.25 to 2.67%); type: functional; how it was run: as §3
K562 [9] = assay: Induction of apoptosis in human K562 cells assessed as necrotic cells at 2 uM after 48 hrs by Annexin V-FITC/propidium iodide-staining based flow cytometric analysis (reference value: 0.13 to 0.27%); type: functional; how it was run: as §3
K562 [10] = assay: Induction of apoptosis in human K562 cells assessed as viable cells at 3 uM after 48 hrs by Annexin V-FITC/propidium iodide-staining based flow cytometric analysis (reference value: 95.75 to 96.56%); type: functional; settings: K562, 48 h, read-out: Activity; how it was run: as §3
K562 [11] = assay: Induction of apoptosis in human K562 cells assessed as early apoptotic cells at 3 uM after 48 hrs by Annexin V-FITC/propidium iodide-staining based flow cytometric analysis (reference value: 0.92 to 1.45%); type: functional; how it was run: as §3
K562 [12] = assay: Induction of apoptosis in human K562 cells assessed as late apoptotic cells at 3 uM after 48 hrs by Annexin V-FITC/propidium iodide-staining based flow cytometric analysis (reference value: 2.25 to 2.67%); type: functional; how it was run: as §3
K562 [13] = assay: Induction of apoptosis in human K562 cells assessed as necrotic cells at 3 uM after 48 hrs by Annexin V-FITC/propidium iodide-staining based flow cytometric analysis (reference value: 0.13 to 0.27%); type: functional; how it was run: as §3
K562 [14] = assay: Decrease in mitochondrial membrane potential in human K562 cells at 1 to 2 uM after 48 hrs by JC-1 staining based fluorescence microscopic analysis; type: functional, cell-based
How it was run: (§4)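 K562 seeded at 4 × 10^5 cells/well, after 12 h treated 48 h. Cells washed in ice-cold PBS, loaded with JC-1 ([…]) at 37 °C for 15 min, rinsed, and analysed by flow cytometry (% cells with red aggregates) and fluorescence microscopy (red aggregates vs green monomers).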

K562 [15] = assay: Decrease in mitochondrial membrane potential in human K562 cells after 48 hrs by JC-1 staining based flow cytometry; type: functional, cell-based; how it was run: as §4
K562 [16] = assay: Induction of ROS generation in human K562 cells at 1 uM after 48 hrs by DCFH-DA probe based flow cytometric analysis relative to control; type: functional
How it was run: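 K562 seeded at 4 × 10^5 cells/well, 12 h, then treated 48 h. Washed cells loaded with DCFH-DA in FBS-free medium at 37 °C for 30 min, rinsed, read by flow cytometry. ROSup was the positive control; mean ± SD, n = 3.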

K562 [17] = assay: Induction of mitochondrial membrane depolarization in human K562 cells assessed as cells with intact mitochondrial membrane potential at 2 uM after 48 hrs by JC-1 staining based flow cytometric analysis (reference value: 97.63 to 97.67%); type: functional; how it was run: as §4
K562 [18] = assay: Induction of mitochondrial membrane depolarization in human K562 cells assessed as cells with mitochondrial membrane potential loss at 2 uM after 48 hrs by JC-1 staining based flow cytometric analysis (reference value: 1.89 to 2.23%); type: functional
K562 [19] = assay: Induction of mitochondrial membrane depolarization in human K562 cells assessed as cells with intact mitochondrial membrane potential at 4 uM after 48 hrs by JC-1 staining based flow cytometric analysis (reference value: 97.63 to 97.67%); type: functional
K562 [20] = assay: Induction of mitochondrial membrane depolarization in human K562 cells assessed as cells with mitochondrial membrane potential loss at 4 uM after 48 hrs by JC-1 staining based flow cytometric analysis (reference value: 1.89 to 2.23%); type: functional
K562 [21] = assay: Induction of mitochondrial membrane depolarization in human K562 cells assessed as cells with intact mitochondrial membrane potential at 6 uM after 48 hrs by JC-1 staining based flow cytometric analysis (reference value: 97.63 to 97.67%); type: functional
K562 [22] = assay: Induction of mitochondrial membrane depolarization in human K562 cells assessed as cells with mitochondrial membrane potential loss at 6 uM after 48 hrs by JC-1 staining based flow cytometric analysis (reference value: 1.89 to 2.23%); type: functional
K562 [23] = assay: Induction of apoptosis in human K562 cells assessed as upregulation of cleaved PARP up to 6 uM after 48 hrs by Western blot analysis; type: functional, cell-based
K562 [24] = assay: Induction of apoptosis in human K562 cells assessed as decrease in cytochrome c level in mitochondria up to 6 uM after 48 hrs by Western blot analysis; type: functional, cell-based
How it was run: (§5)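 K562 treated 48 h, then lysed on ice for 30 min; cytosolic and mitochondrial fractions isolated by kit where needed, protein measured by BCA. 60 μg/lane run on SDS-PAGE, transferred to PVDF, blocked in 5% milk/TBST for 4 h. Probed for cytochrome c, caspase-9, caspase-3 (total/cleaved), PARP; alkaline phosphatase secondary.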

K562 [25] = assay: Induction of apoptosis in human K562 cells assessed as increase in cytosolic cytochrome c level up to 6 uM after 48 hrs by Western blot analysis; type: functional, cell-based; how it was run: as §5
K562 [26] = assay: Induction of apoptosis in human K562 cells after 48 hrs by Annexin V-FITC/propidium iodide-staining based flow cytometric analysis; type: functional, cell-based; how it was run: as §3

`C=C(C)[C@@H]1CC[C@]2(COC(=O)CCCC[P+](c3ccccc3)(c3ccccc3)c3ccccc3)CC[C@]3(C)[C@H](CC[C@@H]4[C@@]5(C)CC[C@H](OC=O)C(C)(C)[C@@H]5CC[C@]43C)[C@@H]12` was tested, and the IC50 (K562 [1]) was 0.81 µM, the IC50 (HL-60) was 0.71 µM and the IC50 (ECa-109 cell line) was 0.95 µM. For the same compound, the IC50 (A549) was 1.1 µM, the IC50 (HepG2) was 1.11 µM and the IC50 (L02) was 8.32 µM.
Work on `C=C(C)[C@@H]1CC[C@]2(C(=O)O)CC[C@]3(C)[C@H](CC[C@@H]4[C@@]5(C)CC[C@H](OC(=O)CCCC[P+](c6ccccc6)(c6ccccc6)c6ccccc6)C(C)(C)[C@@H]5CC[C@]43C)[C@@H]12.[Br-]` yielded an IC50 (K562 [1]) of 1.24 µM, an IC50 (HL-60) of 0.32 µM and an IC50 (ECa-109 cell line) of 0.92 µM. For the same compound, the IC50 (A549) was 1.26 µM, the IC50 (HepG2) was 1.07 µM and the IC50 (L02) was 4.92 µM. The viability at 1 µM (K562 [2]) was 81%, the Activity (K562 [3]) was 9.55% and the Activity (K562 [4]) was 9.35%. For the same compound, the Activity (K562 [5]) was 0.14%, the viability at 2 µM (K562 [6]) was 72.6% and the Activity (K562 [7]) was 10.78%. It also gave an Activity (K562 [8]) of 16.43%, an Activity (K562 [9]) of 0.23% and a viability at 3 µM (K562 [10]) of 61.4%. For the same compound, the Activity (K562 [11]) was 11.47%, the Activity (K562 [12]) was 26.46% and the Activity (K562 [13]) was 0.7%. For the same compound, the Activity (K562 [14]) was “Active”, the Activity (K562 [15]) was “Dose-dependent effect” and the Activity (K562 [16]) was 50%. It also gave an Activity (K562 [17]) of 75.16%, an Activity (K562 [18]) of 24.68% and an Activity (K562 [19]) of 41.5%. The Activity (K562 [20]) was 58.36%, the Activity (K562 [21]) was 27.63% and the Activity (K562 [22]) was 72.12%. For the same compound, the Activity (K562 [23]) was “Active”, the Activity (K562 [24]) was “Active” and the Activity (K562 [25]) was “Active”. The Activity (K562 [26]) was “Dose-dependent effect”.
In the case of `C=C(C)[C@@H]1CC[C@]2(C(=O)OCC)CC[C@]3(C)[C@H](CC[C@@H]4[C@@]5(C)CC[C@H](OC(=O)CCCC[P+](c6ccccc6)(c6ccccc6)c6ccccc6)C(C)(C)[C@@H]5CC[C@]43C)[C@@H]12`, the IC50 (K562 [1]) is reported as 4.03 µM, the IC50 (HL-60) is reported as 2.75 µM and the IC50 (ECa-109 cell line) is reported as 6.04 µM. It also gave an IC50 (A549) of 4.79 µM, an IC50 (HepG2) of 4.54 µM and an IC50 (L02) of 7.85 µM.
`O=C(O)CCCC[P+](c1ccccc1)(c1ccccc1)c1ccccc1` was tested, and the IC50 (K562 [1]) was > 200 µM, the IC50 (HL-60) was 118 µM and the IC50 (ECa-109 cell line) was 112 µM. For the same compound, the IC50 (A549) was 172 µM, the IC50 (HepG2) was 158 µM and the IC50 (L02) was > 200 µM.

From ChEMBL document CHEMBL4011654, “Mitochondria-Targeted Lupane Triterpenoid Derivatives and Their Selective Apoptosis-Inducing Anticancer Mechanisms” (J Med Chem, 2017)
